IC50 and viability data for 6 compounds are collected here from ChEMBL document CHEMBL4610095, “chiro-Inositol Derivatives from Chisocheton paniculatus Showing Inhibition of Nitric Oxide Production” (J Nat Prod, 2020).

For one series, the system named is RAW264.7. The series can be described thus: Antiinflammatory activity in mouse RAW264.7 cells assessed as reduction in LPS-induced NO production incubated for 24 hrs by Griess reagent based assay. It is filed as functional, cell-based. As to conditions: RAW264.7, 24 h. An outline of the steps:
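RAW 264.7 cells seeded at 2×10^5 cells/well and held 24 h at 37 °C, 5% CO2. Cells treated with or without compounds at various concentrations plus LPS (1 μg/mL) for 24 h. Nitrite in cell-free supernatant read by Griess reaction (sulfanilamide/phosphoric acid, N-1-naphthylethylenediamine) at 540 nm against a NaNO2 standard curve. L-NMMA served as positive control. IC50 reported.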
In general terms: Griess reagent forms a coloured azo dye with nitrite.

Series [1] can be described thus: Cytotoxicity against mouse RAW264.7 cells assessed as cell viability at 100 ug/ml by MTT assay. It is filed as cell-based. As to conditions: read-out: Activity. Put shortly:
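Compounds tested at 100 μg/mL on RAW 264.7 cells seeded at 2×10^5 cells/well. Cells were co-stimulated with LPS (1 μg/mL) for 24 h at 37 °C. Viability of the remaining cells after supernatant removal was measured by MTT colorimetric assay.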

The term IC50 denotes the midpoint of a concentration-inhibition curve. Turning to `C/C=C(\C)C(=O)O[C@@H]1[C@H](O)[C@@H](OC(=O)C(C)CC)[C@@H](O)[C@H](OC(=O)/C(=C/C)CO)[C@H]1OC(=O)/C(=C/C)CO` (some centres not stated), the IC50 with RAW264.7 is 20.3 µM. In addition, the viability at 100 ug/ml in series [1] was over 85%.

With `C/C=C(\C)C(=O)O[C@@H]1[C@H](O)[C@@H](OC(=O)C(C)CC)[C@@H](OC(=O)/C(=C/C)CO)[C@H](O)[C@H]1OC(=O)/C(=C/C)CO` (some centres not stated), the half-maximal inhibitory concentration (IC50) in the series with RAW264.7 is 7.1 µM. The viability at 100 ug/ml in series [1] is over 85%.

As to `C/C=C(\CO)C(=O)O[C@H]1[C@H](OC(=O)C(C)CC)[C@H](O)[C@@H](OC(=O)C(C)CC)[C@@H](O)[C@@H]1OC(=O)/C(=C/C)CO` (some centres not stated), in the series on RAW264.7, the IC50 came to 62.9 µM. Also, the viability at 100 ug/ml in series [1] is over 85%.

On to `C/C=C(\CO)C(=O)O[C@@H]1[C@@H](O)[C@H](OC(=O)/C(=C/C)CO)[C@H](OC(=O)C(C)CC)[C@@H](O)[C@H]1OC(=O)C(C)CC` (some centres not stated), for which the IC50 in the series with RAW264.7 came out at 95.6 µM. Moreover, the viability at 100 ug/ml in series [1] was over 85%.

As to `C/C=C(\C)C(=O)O[C@@H]1[C@@H](O)[C@@H](OC(=O)C(C)CC)[C@H](OC(=O)/C(=C/C)CO)[C@@H](OC(=O)/C(=C/C)CO)[C@@H]1O` (some centres not stated), the half-maximal inhibitory concentration (IC50) with RAW264.7 stood at 124 µM. Further, the viability at 100 ug/ml in series [1] is over 85%.

On to `C/C=C(\C)C(=O)O[C@@H]1[C@H](O)[C@@H](O)[C@@H](OC(=O)/C(C)=C/C)[C@H](OC(=O)/C(=C/C)CO)[C@H]1OC(=O)/C(=C/C)CO`, for which the half-maximal inhibitory concentration (IC50) in the series on RAW264.7 is 56.7 µM. In addition, the viability at 100 ug/ml in series [1] is over 85%.
